The source made the active and inactive calls. The calls are words filed in the database; no cut-off is given here.
biological target: T1, Toll-like receptor 8 (Homo sapiens, UniProt Q9NR97); assay: Agonist activity at TLR8 in human PBMC assessed as increase in TNF-alpha production after 16 hrs by immunoassay
T1 sequence (Q9NR97 whole entry): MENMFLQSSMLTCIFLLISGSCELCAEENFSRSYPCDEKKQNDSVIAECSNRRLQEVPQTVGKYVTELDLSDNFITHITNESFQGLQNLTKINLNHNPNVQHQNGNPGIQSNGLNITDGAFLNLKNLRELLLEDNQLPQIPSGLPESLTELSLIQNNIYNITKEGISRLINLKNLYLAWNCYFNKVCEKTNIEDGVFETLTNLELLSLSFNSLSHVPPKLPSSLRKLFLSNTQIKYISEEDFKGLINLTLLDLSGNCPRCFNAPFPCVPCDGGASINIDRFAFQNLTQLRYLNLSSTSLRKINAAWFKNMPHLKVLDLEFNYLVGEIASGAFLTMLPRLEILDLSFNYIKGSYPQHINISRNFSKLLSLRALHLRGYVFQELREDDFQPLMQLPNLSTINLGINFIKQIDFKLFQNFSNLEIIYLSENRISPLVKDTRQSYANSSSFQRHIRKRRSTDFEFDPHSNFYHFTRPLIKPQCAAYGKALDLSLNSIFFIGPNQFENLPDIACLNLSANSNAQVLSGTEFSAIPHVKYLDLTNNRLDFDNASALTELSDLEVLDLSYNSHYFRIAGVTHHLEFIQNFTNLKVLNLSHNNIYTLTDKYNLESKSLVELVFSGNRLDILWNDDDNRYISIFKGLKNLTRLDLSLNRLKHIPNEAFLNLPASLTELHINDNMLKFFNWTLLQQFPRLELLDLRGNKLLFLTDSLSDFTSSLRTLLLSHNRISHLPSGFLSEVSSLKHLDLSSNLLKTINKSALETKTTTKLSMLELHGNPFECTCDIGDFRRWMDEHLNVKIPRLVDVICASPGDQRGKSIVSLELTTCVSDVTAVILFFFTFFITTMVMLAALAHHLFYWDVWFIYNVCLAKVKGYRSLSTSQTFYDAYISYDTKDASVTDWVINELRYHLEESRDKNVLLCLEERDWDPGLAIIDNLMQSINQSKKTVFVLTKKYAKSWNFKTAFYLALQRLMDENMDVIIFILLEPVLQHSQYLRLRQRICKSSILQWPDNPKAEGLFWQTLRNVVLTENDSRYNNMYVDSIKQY
Summary of the method: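 Freshly isolated human PBMC from venipuncture blood (informed consent), 10^5 cells/well, stimulated 16 h with graded concentrations of compound. Supernatants collected by centrifugation and cytokines quantified in duplicate with a multiplexed cytokine/chemokine magnetic bead array.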

SMILES | EC50 [µM]
CCCCNc1nc(N)nc(C)c1CCCCN | 9.26

biological target: T2, Toll-like receptor 9 (Homo sapiens) (UniProt Q9NR96); assay: Agonist activity at human TLR9 expressed in HEK293 cells assessed as induction of NF-kappaB activity by secreted alkaline phosphatase reporter gene assay; assay type: cell-based
T2 sequence (whole entry): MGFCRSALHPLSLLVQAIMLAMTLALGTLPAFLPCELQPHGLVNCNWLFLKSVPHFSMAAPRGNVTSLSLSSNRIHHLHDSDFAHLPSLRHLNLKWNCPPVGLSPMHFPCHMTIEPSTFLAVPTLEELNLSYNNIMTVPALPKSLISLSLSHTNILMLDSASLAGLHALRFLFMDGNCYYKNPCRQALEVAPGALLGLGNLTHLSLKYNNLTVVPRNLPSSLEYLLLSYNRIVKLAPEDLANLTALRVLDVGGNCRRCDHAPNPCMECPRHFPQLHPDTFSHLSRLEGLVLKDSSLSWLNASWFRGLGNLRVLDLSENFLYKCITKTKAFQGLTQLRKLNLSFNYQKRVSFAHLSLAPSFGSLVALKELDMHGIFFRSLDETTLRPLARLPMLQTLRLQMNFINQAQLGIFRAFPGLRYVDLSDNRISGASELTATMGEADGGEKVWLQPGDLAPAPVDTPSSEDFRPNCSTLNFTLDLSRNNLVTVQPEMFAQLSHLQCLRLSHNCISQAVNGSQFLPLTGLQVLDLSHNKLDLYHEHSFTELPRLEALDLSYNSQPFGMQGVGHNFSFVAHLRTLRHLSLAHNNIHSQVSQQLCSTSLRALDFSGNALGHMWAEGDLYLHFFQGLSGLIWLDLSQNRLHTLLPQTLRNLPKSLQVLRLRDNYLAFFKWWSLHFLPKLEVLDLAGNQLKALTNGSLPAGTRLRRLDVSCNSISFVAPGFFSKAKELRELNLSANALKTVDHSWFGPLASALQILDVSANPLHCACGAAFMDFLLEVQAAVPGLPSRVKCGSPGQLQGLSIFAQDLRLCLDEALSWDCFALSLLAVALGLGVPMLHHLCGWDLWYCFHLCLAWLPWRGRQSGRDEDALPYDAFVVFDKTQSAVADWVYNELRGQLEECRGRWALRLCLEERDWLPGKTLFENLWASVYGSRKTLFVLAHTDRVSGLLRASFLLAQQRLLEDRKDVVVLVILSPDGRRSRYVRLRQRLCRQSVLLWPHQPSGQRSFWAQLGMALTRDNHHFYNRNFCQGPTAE
Summary of the method: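 HEK293 reporter lines stably co-transfected with the respective human TLR and an NF-κB/AP-1-driven secreted alkaline phosphatase gene, kept in selection medium. About 10^5 cells/ml were incubated with graded concentrations of stimuli. Supernatant sAP was read spectrophotometrically at 620 nm using a chromogenic substrate in detection medium. EC50 was taken as the arithmetic mean of quadruplicate samples.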

SMILES | Activity
CCCCNc1cc(-c2ccccc2)nc(N)n1 | inactive
CCCCNc1nc(N)nc(C)c1I | inactive
CCCCNc1nc(N)nc(C)c1CCCCN | inactive
CCCCNc1nc(N)nc(-c2ccccc2)c1CCCCN | inactive
CCCCCn1c(N)nc2c(C)cccc21 | inactive

Reference: ChEMBL document CHEMBL4428062, “Human Toll-like Receptor (TLR) 8-Specific Agonistic Activity in Substituted Pyrimidine-2,4-diamines” (J Med Chem, 2016)
